In brackets after ≈: the same amount, converted by molar mass.
Legend:
[1] = Antiinflammatory activity in human neutrophils assessed as inhibition of FMLP/CB-induced superoxide anion generation; type: functional, cell-based; conditions: Neutrophil
Summary of the method: (§1)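 IC50 (concentration giving 50% inhibition) in human neutrophils, reported as mean ± SEM, n = 3–5. LY294002, a phosphatidylinositol-3-kinase inhibitor, served as the positive control for both superoxide anion generation and elastase release.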

[2] = Antiinflammatory activity in human neutrophils assessed as inhibition of FMLP/CB-induced elastase release; type: functional, cell-based; conditions: Neutrophil; summary of the method: as §1
MDA-MB-231 = assay: Cytotoxicity against human MDA-MB-231 cells by MTT assay; type: functional, cell-based
Summary of the method: (§2)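 Fractions and isolates were screened against the cancer cell lines by a colorimetric MTT assay run to an established protocol, with doxorubicin as the positive control.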

[3] = Cytotoxicity against human Hep3B cells by MTT assay; type: functional, cell-based, Hep 3B2; summary of the method: as §2
[4] = Antiinflammatory activity in human neutrophils assessed as inhibition of FMLP/CB-induced superoxide anion generation at 10 ug/ml; type: functional, Neutrophil
Summary of the method: (§3)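 Percentage inhibition in human neutrophils, measured at 10 μg/mL test concentration and reported as mean ± SEM (n = 3–5). Significance was tested against the control value at p < 0.05, 0.01 and 0.001. LY294002 was the positive control.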

[5] = Antiinflammatory activity in human neutrophils assessed as inhibition of FMLP/CB-induced elastase release at 10 ug/ml; type: functional, Neutrophil; conditions: for inhibition at 10 µg/mL: Homo sapiens, Neutrophil; summary of the method: as §3
HepG2 = assay: Cytotoxicity against human HepG2 cells by MTT assay; type: functional, cell-based; summary of the method: as §2
A549 = assay: Cytotoxicity against human A549 cells by MTT assay; type: functional, cell-based; summary of the method: as §2
Ca9-22 = assay: Cytotoxicity against human Ca9-22 cells by MTT assay; type: functional, cell-based; summary of the method: as §2
MCF7 = assay: Cytotoxicity against human MCF7 cells by MTT assay; type: functional, cell-based; summary of the method: as §2
Neutrophil = assay: Ratio of LY294002 IC50 to compound IC50 for FMLP/CB-induced elastase release in human neutrophils; type: functional
[6] = Homo sapiens, MDA-MB-231, read-out: IC50
[7] = Homo sapiens, Hep3B, read-out: IC50
[8] = Homo sapiens, HepG2, read-out: IC50
[9] = Homo sapiens, A549, read-out: IC50
[10] = Homo sapiens, Ca9-22, read-out: IC50
[11] = Homo sapiens, MCF7, read-out: IC50

SMILES	IC50 [1]	IC50 [2]	IC50 (MDA-MB-231; [6])	IC50 [3, 7]	IC50 (HepG2; [8])	IC50 (A549; [9])	IC50 (Ca9-22; [10])	IC50 (MCF7; [11])	also measured
C=C[C@H](C1=CC(=O)C(OC)=CC1=O)c1ccc(OC)c(O)c1	0.47 µg/mL (≈ 1.57 µM)	1.44 µg/mL (≈ 4.8 µM)	3.34 µg/mL (≈ 11.1 µM)	2.39 µg/mL (≈ 7.96 µM)	–	–	–	–	–
C=C[C@H](C1=CC(O)(CC(C)=O)C(OC)=CC1=O)c1ccc(OC)c(O)c1 (single isomer, unassigned) [PTEROLINUS HB]	–	–	2.85 µg/mL (≈ 7.95 µM)	–	3.65 µg/mL (≈ 10.2 µM)	–	–	–	inhibition at 10 µg/mL ([4]; Homo sapiens, Neutrophil): 29.4%; inhibition (INH) [5]: 19.53%
C=C[C@H](C1=CC(O)(CC(C)=O)C(OC)=CC1=O)c1ccc(OC)c(O)c1 (single isomer, unassigned; epimer 2) [PTEROLINUS HB]	–	–	–	–	–	3.97 µg/mL (≈ 11.1 µM)	–	–	inhibition (INH) [4]: 34.15%; inhibition (INH) [5]: 2.84%
O=c1cc(N2CCOCC2)oc2c(-c3ccccc3)cccc12 [LY-294002]	1.18 µg/mL (≈ 3.84 µM)	1.99 µg/mL (≈ 6.47 µM)	–	–	–	–	–	–	–
COc1cc2oc(-c3ccc(O)cc3)c(C)c2cc1O [PTEROLINUS B]	0.19 µg/mL (≈ 0.703 µM)	47.8 µg/mL (≈ 177 µM)	–	–	–	2.34 µg/mL (≈ 8.66 µM)	–	1.74 µg/mL (≈ 6.44 µM)	–
COC1=CC(=O)C2(C(C)C(O)c3ccc(OC)c(O)c3)OC2C1=O (stereo not drawn) [PTEROLINUS D]	0.29 µg/mL (≈ 0.867 µM)	1.06 µg/mL (≈ 3.17 µM)	4.89 µg/mL (≈ 14.6 µM)	2.08 µg/mL (≈ 6.22 µM)	4.33 µg/mL (≈ 13 µM)	–	–	3.31 µg/mL (≈ 9.9 µM)	Ratio IC50 (Neutrophil): 1.9
COC1=CC(=O)C([C@@H](C)[C@@H](O)c2ccc(OC)c(O)c2)=CC1=O [PTEROLINUS E]	–	2.13 µg/mL (≈ 6.69 µM)	6.96 µg/mL (≈ 21.9 µM)	6.96 µg/mL (≈ 21.9 µM)	6.96 µg/mL (≈ 21.9 µM)	6.96 µg/mL (≈ 21.9 µM)	6.96 µg/mL (≈ 21.9 µM)	6.96 µg/mL (≈ 21.9 µM)	–

Now from value to compound, other results behind:

IC50 [1]	IC50 [2]	SMILES	IC50 (MDA-MB-231; [6])	IC50 [3, 7]	IC50 (HepG2; [8])	IC50 (A549; [9])	IC50 (Ca9-22; [10])	IC50 (MCF7; [11])	also measured
0.73 µg/mL (≈ 2.43 µM)	3.69 µg/mL (≈ 12.3 µM)	COc1ccc(-c2oc3cc(OC)c(O)cc3c2C)cc1O [DEHYDROMELANOXIN]	–	–	–	–	–	–	IC50 (A549; a549): Not Active; IC50 (Ca9-22; ca9-22): Not Active; IC50 (MDA-MB-231; mda-mb-231): Not Active; IC50 (MCF7; mcf7): Not Active; IC50 (HepG2; hepg2): Not Active; IC50 ([3]; hep 3b2): Not Active
3.18 µg/mL (≈ 10.1 µM)	–	COc1ccc(-c2cc(=O)oc3cc(OC)c(O)cc23)cc1O [MELANNEIN]	> 17.1 µg/mL	> 17.1 µg/mL	> 17.1 µg/mL	> 17.1 µg/mL	> 17.1 µg/mL	> 17.1 µg/mL	inhibition at 10 µg/mL [5]: -1.53%
0.69 µg/mL (≈ 2.28 µM)	–	COc1ccc([C@H]2Oc3cc(OC)c(O)cc3[C@@H]2C)cc1O [MELANOXIN]	7.7 µg/mL (≈ 25.5 µM)	7.7 µg/mL (≈ 25.5 µM)	7.7 µg/mL (≈ 25.5 µM)	7.7 µg/mL (≈ 25.5 µM)	7.7 µg/mL (≈ 25.5 µM)	7.7 µg/mL (≈ 25.5 µM)	inhibition at 10 µg/mL [5]: 33.3%
–	3.62 µg/mL (≈ 12.5 µM)	COc1ccc(C(=O)c2cc(O)c(OC)cc2O)cc1O [MELANOXOIN]	–	–	–	–	0.46 µg/mL (≈ 1.58 µM)	–	–
0.33 µg/mL (≈ 1.1 µM)	2.54 µg/mL (≈ 8.46 µM)	COc1ccc(-c2c(C)oc3cc(OC)c(O)cc23)cc1O [PTEROLINUS A]	–	–	–	–	–	–	IC50 (A549; a549): Not Active; IC50 (Ca9-22; ca9-22): Not Active; IC50 (MDA-MB-231; mda-mb-231): Not Active; IC50 (MCF7; mcf7): Not Active; IC50 (HepG2; hepg2): Not Active; IC50 ([3]; hep 3b2): Not Active
2.28 µg/mL (≈ 7.21 µM)	–	COc1ccc([C@H]2Oc3cc(OC)c(OC)cc3[C@@H]2C)cc1O [PTEROLINUS C]	> 19.4 µg/mL	> 19.4 µg/mL	> 19.4 µg/mL	> 19.4 µg/mL	> 19.4 µg/mL	> 19.4 µg/mL	inhibition at 10 µg/mL [5]: 9.73%
–	3.22 µg/mL (≈ 9.75 µM)	C=C[C@@H](c1ccc(OC)c(O)c1)c1cc(O)c(C(=O)OC)cc1O [PTEROLINUS F]	11.1 µg/mL (≈ 33.6 µM)	11.1 µg/mL (≈ 33.6 µM)	11.1 µg/mL (≈ 33.6 µM)	11.1 µg/mL (≈ 33.6 µM)	11.1 µg/mL (≈ 33.6 µM)	11.1 µg/mL (≈ 33.6 µM)	–
2.1 µg/mL (≈ 6.95 µM)	–	COc1cc(C2CCOc3cc(OC)c(O)cc32)ccc1O (stereo not drawn) [PTEROLINUS J]	> 17.1 µg/mL	> 17.1 µg/mL	> 17.1 µg/mL	> 17.1 µg/mL	> 17.1 µg/mL	> 17.1 µg/mL	inhibition at 10 µg/mL [5]: 16.6%

Reference: ChEMBL document CHEMBL1799983, “Anti-inflammatory and cytotoxic neoflavonoids and benzofurans from Pterocarpus santalinus” (J Nat Prod, 2011)
